ChEMBL document CHEMBL1255219, “Discovery of a β-d-2'-deoxy-2'-α-fluoro-2'-β-C-methyluridine nucleotide prodrug (PSI-7977) for the treatment of hepatitis C virus” (J Med Chem, 2010)

Tests used:
Hepatitis C virus [1] = test: Antiviral activity against HCV infected in human ET-lunet cells; assay type: functional, Hepacivirus hominis
How it was run: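 ET-lunet replicon cells seeded at 3000 cells/well. Compounds serially diluted in culture medium without G418 and added to cells, which were incubated 4 days at 37 °C in 5% CO2. HCV RNA replication measured by quantitative real-time RT-PCR as ΔCt against the mean no-drug control threshold cycle. EC90, the concentration giving 90% inhibition, was calculated.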

Hepatitis C virus [2] = test: Antiviral activity against HCV infected in human clone A cells; assay type: functional, Hepacivirus hominis
How it was run: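 Clone A replicon cells seeded at 1500 cells/well. Compounds serially diluted in G418-free culture medium and added, then incubated 4 days at 37 °C in 5% CO2. HCV RNA quantified by real-time RT-PCR as ΔCt relative to the mean no-drug control.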

[3] = Cytotoxicity against human HepG2 cells assessed as inhibition of ribosomal DNA; assay type: cell-based
How it was run: (§1)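 CEM or HepG2 cells at 1 × 10^4 per well, compound serially diluted from 100 μM, 14 days at 37 °C, 5% CO2. Medium with compound renewed on days 7 and 11. Total DNA extracted; mitochondrial COXII DNA and rDNA measured by multiplex quantitative PCR. ΔCt converted to log reduction, inhibition relative to untreated cells, and the 90% inhibitory concentration reported.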

[4] = Cytotoxicity against human HepG2 cells assessed as inhibition of mitochondrial DNA; assay type: cell-based; how it was run: as §1
CCRF-CEM [5] = test: Cytotoxicity against human CEM cells assessed as inhibition of mitochondrial DNA up to 100 uM; assay type: cell-based; how it was run: as §1
[6] = test system: Hepatitis C virus NS5B S96T/N142T mutant; test: Antiviral activity against HCV expressing NS5B polymerase S96T/N142T mutation infected in human ET-lunet cells
CCRF-CEM [7] = test: Cytotoxicity against human CEM cells assessed as inhibition of ribosomal DNA up to 100 uM; assay type: cell-based; how it was run: as §1
Hepatitis C virus [8] = test: Antiviral activity against HCV expressing NS5B polymerase S282T mutation infected in clone A cells; assay type: functional, Hepacivirus hominis
How it was run: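 Replicon cells seeded at 1500 (clone A) or 3000 (ET-lunet) per well. Serially diluted compound added in medium without G418, 4 days at 37 °C, 5% CO2. HCV RNA measured by real-time RT-PCR as ΔCt versus no-drug control. EC90 calculated; fold change of S282T mutant versus wild-type replicon EC90. At least three independent experiments.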

[9] = Tmax in cynomolgus monkey plasma at 50 mg/kg, po qd for 4 days; assay type: ADME, organism-based, Macaca fascicularis; parameters: dose 50 mg/kg, route oral
How it was run: (§2)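 Oral gavage (dog gastric, monkey nasogastric), 50 mg/kg in 20% w/v hydroxypropyl-β-cyclodextrin in water, 2.5 mL/kg, once daily for 4 consecutive days. Blood sampled into K2EDTA at 1, 2, 4, 6, 12 and 24 h postdose on day 3. Prodrug in plasma quantified by LC/MS/MS, noncompartmental analysis.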

CCRF-CEM [10] = test: Cytotoxicity against human CEM cells at 100 uM; assay type: cell-based
How it was run: (§3)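 Huh7, HepG2 and BxPC3 cells at 2 × 10^3 per well, CEM at 5 × 10^3 per well. Compound serially diluted from 100 μM, 8 days at 37 °C. MTS added for 2 h, absorbance read at 490 nm with medium-only blanks. CC50 taken relative to untreated cells.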

Canis familiaris [11] = test: Metabolic stability in dog liver assessed as prodrug level at 50 mg/kg, po; assay type: ADME, organism-based, Canis lupus familiaris; parameters: dose 50 mg/kg, route oral; conditions: in vivo
How it was run: (§4)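 Dogs and cynomolgus monkeys gavaged once daily with 50 mg/kg in 20% w/v hydroxypropyl-β-cyclodextrin for 4 days. At 4 h postdose on day 4, under pentobarbital, the liver was perfused with ice-cold saline via a portal cannula. Five lobe samples were snap-frozen and homogenized in 3 volumes of cold 70% methanol with 20 mM EDTA/EGTA. Prodrug and triphosphate measured by LC/MS/MS.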

Canis familiaris [12] = test: Metabolic stability in dog liver assessed as 2'-F-2'-C-Methyluridine-5''-triphosphate level at 50 mg/kg, po; assay type: ADME, organism-based, Canis lupus familiaris; parameters: dose 50 mg/kg, route oral; conditions: in vivo; how it was run: as §4
Rattus norvegicus [13] = test: Toxicity in rat assessed as change in liver weight at 50 to 1800 mg/kg, po after 14 days; assay type: organism-based; parameters: dose 50-1800 mg/kg, route oral; conditions: in vivo, 336 h
How it was run: (§5)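 Rats (CD SD, 4–5 weeks, 76–100 g) given a single oral dose of 50, 300 or 1800 mg/kg, or vehicle (30% PEG400/30% Tween 20/20% corn oil/20% water). Observed daily for 14 days with daily body weights. Necropsy on day 15 with macroscopic examination and liver and paired kidney weights.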

Rattus norvegicus [14] = test: Toxicity in rat assessed as change in kidney weight at 50 to 1800 mg/kg, po after 14 days; assay type: organism-based; parameters: dose 50-1800 mg/kg, route oral; conditions: in vivo, 336 h; how it was run: as §5
[15] = Tmax in dog plasma at 50 mg/kg, po qd for 4 days; assay type: ADME, organism-based, Canis lupus familiaris; parameters: dose 50 mg/kg, route oral; how it was run: as §2
Rattus norvegicus [16] = test: Cmax in rat liver assessed as 2'-F-2'-C-Methyluridine-5''-TP level at 50 mg/kg, po; assay type: ADME, organism-based; parameters: dose 50 mg/kg, route oral; conditions: in vivo
How it was run: (§6)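 Rats given a single oral gavage dose of 50 mg/kg in 0.5% carboxymethylcellulose sodium, 5 mL/kg. Livers taken at 0.5, 1, 2, 4, 6 and 12 h after CO2 sacrifice and ice-cold saline perfusion, then snap-frozen. Homogenized in 3 volumes of cold 70% methanol with 20 mM EDTA/EGTA. Triphosphate measured by LC/MS/MS (ESI, MRM negative mode), noncompartmental analysis.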

Homo sapiens = species: Homo sapiens; test: Half life in human plasma at 100 uM
[17] = Half life in human liver S9 fraction at 100 uM; assay type: ADME, subcellular
How it was run: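 Compound at 100 μM in 50 mM K2HPO4 pH 7.4 with 5 mM MgCl2. Started with 4 mg/mL human liver S9 at 37 °C. Samples at 0–24 h quenched with acetonitrile. Parent remaining measured by LC/MS/MS peak area relative to 0 h, and half-life calculated.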

Hepatitis C virus [18] = test: Antiviral activity against HCV infected in human clone A cells assessed as inhibition of cellular rRNA replication at 50 uM; assay type: functional, Hepacivirus hominis
Rattus norvegicus [19] = test: Tmax in rat liver assessed as 2'-F-2'-C-Methyluridine-5''-TP level at 50 mg/kg, po; assay type: ADME, organism-based; parameters: dose 50 mg/kg, route oral; conditions: in vivo; how it was run: as §6
HepG2 = test: Cytotoxicity against human HepG2 cells at 100 uM; assay type: cell-based; conditions: hepg2, 100 µM; how it was run: as §3
[20] = Permeability by PAMPA assay; assay type: ADME; conditions: read-out: permeability
How it was run: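 PAMPA with a lecithin-in-dodecane (20 mg/mL) coated filter donor. Donor held 200 μg/mL compound in PBS pH 7.4 with 2% DMSO; acceptor held PBS with 2% DMSO. Left 24 h. Donor and acceptor concentrations measured by LC/MS/MS (MRM), and Pe calculated from concentrations, volumes, filter area and time.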

Cynomolgus monkey [21] = test: Metabolic stability in cynomolgus monkey liver assessed as 2'-F-2'-C-Methyluridine-5''-triphosphate level at 50 mg/kg, po; assay type: ADME, organism-based, Macaca fascicularis; parameters: dose 50 mg/kg, route oral; conditions: in vivo; how it was run: as §4
[22] = Cytotoxicity against human erythroid progenitor cells after 14 to 16 days
[23] = Cytotoxicity against HuH7 cells at 100 uM; assay type: cell-based; conditions: human, huh-7, 100 µM; how it was run: as §3
Rattus norvegicus [24] = test: AUC (0 to infinity) in rat liver assessed as 2'-F-2'-C-Methyluridine-5''-TP level at 50 mg/kg, po; assay type: ADME, organism-based; parameters: time infinity, dose 50 mg/kg, route oral; conditions: in vivo; how it was run: as §6
[25] = Half life in simulated gastric fluid at pH 1.2 at 50 ug/mL; assay type: physicochemical
How it was run: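 Compound at 50 μg/mL in simulated gastric fluid (pH 1.2) or simulated intestinal fluid (pH 7.5), 37 °C, 20 h. Injected by reverse-phase HPLC every 2 h, peak area at 260 nm. Percent parent remaining relative to 0 h, giving half-life.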

[26] = Half life in simulated intestinal fluid of pH 7.5 at 50 ug/mL; assay type: physicochemical
How it was run: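 Compound at 50 μg/mL in simulated gastric fluid (pH 1.2) or simulated intestinal fluid (pH 7.5), 37 °C, 20 h. Injected by reverse-phase HPLC every 2 h, peak area at 260 nm.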

[27] = Cmax in cynomolgus monkey plasma at 50 mg/kg, po qd for 4 days; assay type: ADME, organism-based, Macaca fascicularis; parameters: dose 50 mg/kg, route oral; how it was run: as §2
Rattus norvegicus [28] = test: Toxicity in rat assessed as change in macroscopic pathology at 50 to 1800 mg/kg, po after 14 days; assay type: organism-based; parameters: dose 50-1800 mg/kg, route oral; conditions: in vivo, 336 h; how it was run: as §5
Rattus norvegicus [29] = test: AUC (0 to t) in rat liver assessed as 2'-F-2'-C-Methyluridine-5''-TP level at 50 mg/kg, po; assay type: ADME, organism-based; parameters: dose 50 mg/kg, route oral; conditions: in vivo; how it was run: as §6
[30] = Cytotoxicity against human BxPC3 cells at 100 uM; assay type: cell-based; conditions: bxpc-3, 100 µM; how it was run: as §3
Cynomolgus monkey [31] = test: Metabolic stability in cynomolgus monkey liver assessed as prodrug level at 50 mg/kg, po; assay type: ADME, organism-based, Macaca fascicularis; parameters: dose 50 mg/kg, route oral; conditions: in vivo; how it was run: as §4
[32] = Cytotoxicity against human myeloid progenitor cells after 14 to 16 days
Rattus norvegicus [33] = test: Toxicity in rat assessed as change in body weight at 50 to 1800 mg/kg, po after 14 days; assay type: organism-based; parameters: dose 50-1800 mg/kg, route oral; conditions: in vivo, 336 h; how it was run: as §5
[34] = AUC (0 to t) in dog plasma at 50 mg/kg, po qd for 4 days; assay type: ADME, organism-based, Canis lupus familiaris; parameters: dose 50 mg/kg, route oral; how it was run: as §2
[35] = Cmax in dog plasma at 50 mg/kg, po qd for 4 days; assay type: ADME, organism-based, Canis lupus familiaris; parameters: dose 50 mg/kg, route oral; how it was run: as §2
Rattus norvegicus [36] = test: Toxicity in rat assessed as mortality at 50 to 1800 mg/kg, po after 14 days; assay type: organism-based; parameters: dose 50-1800 mg/kg, route oral; conditions: in vivo, 336 h; how it was run: as §5
[37] = AUC (0 to t) in cynomolgus monkey plasma at 50 mg/kg, po qd for 4 days; assay type: ADME, organism-based, Macaca fascicularis; parameters: dose 50 mg/kg, route oral; how it was run: as §2
[38] = AUC (0 to infinity) in dog plasma at 50 mg/kg, po qd for 4 days; assay type: ADME, organism-based, Canis lupus familiaris; parameters: time infinity, dose 50 mg/kg, route oral; how it was run: as §2
[39] = AUC (0 to infinity) in cynomolgus monkey plasma at 50 mg/kg, po qd for 4 days; assay type: ADME, organism-based, Macaca fascicularis; parameters: time infinity, dose 50 mg/kg, route oral; how it was run: as §2

CC(C)OC(=O)[C@H](C)N[P@](=O)(OC[C@H]1O[C@@H](n2ccc(=O)[nH]c2=O)[C@](C)(F)[C@@H]1O)Oc1ccccc1 [SOFOSBUVIR]
EC90 (Hepatitis C virus [1]): 0.23 µM
EC90 (Hepatitis C virus [2]): 0.42 µM
CC90 [3]: 68.6 µM
CC90 [4]: 72.1 µM
Activity (CCRF-CEM [5]): Non-toxic
EC90 [6]: 0.11 µM
Activity (CCRF-CEM [7]): Non-toxic
EC90 (Hepatitis C virus [8]): 7.8 µM

COC(=O)[C@H](C)NP(=O)(OC[C@H]1O[C@@H](n2ccc(=O)[nH]c2=O)[C@](C)(F)[C@@H]1O)Oc1ccccc1 (some centres not stated)
Tmax [9]: 0.25 h
Activity (CCRF-CEM [10]): Non-toxic
Drug uptake (Canis familiaris [11]): 5.24 ng/g
Drug uptake (Canis familiaris [12]): 4960 ng/g
Activity (Rattus norvegicus [13]): Non-toxic
Activity (Rattus norvegicus [14]): Non-toxic
Tmax [15]: 1 h
Cmax (Rattus norvegicus [16]): 1985 ng/g
half-life at 100 µM (Homo sapiens): 16.7 h
half-life at 100 µM [17]: 0.18 h
inhibition at 50 µM (Hepatitis C virus [18]): 0%
Tmax (Rattus norvegicus [19]): 6 h
Activity (HepG2): Non-toxic
EC90 (Hepatitis C virus [2]; Hepatitis C virus): 0.91 µM
Papp [20]: 0.007 ×10⁻⁶ cm/s
Drug uptake (Cynomolgus monkey [21]): 26 ng/g
IC50 [22]: > 50 µM
Activity [23]: Non-toxic
AUC (Rattus norvegicus [24]): 18968 ng·h/g
half-life at 50 ug/mL [25]: 15.5 h
half-life at 50 ug/mL [26]: > 20 h
Cmax [27]: 19 ng/mL
Activity (Rattus norvegicus [28]): Non-toxic
AUC (Rattus norvegicus [29]): 14206 ng·h/g
Activity [30]: Non-toxic
Drug uptake (Cynomolgus monkey [31]): 4.66 ng/g
IC50 [32]: > 50 µM
Activity (Rattus norvegicus [33]): Non-toxic
AUC(0-t) at 96 h [34]: 418 ng·h/mL
Cmax [35]: 317 ng/mL
Activity (Rattus norvegicus [36]): Non-toxic
AUC(0-t) at 96 h [37]: 27 ng·h/mL
AUC(0-inf) [38]: 420 ng·h/mL
AUC(0-inf) [39]: 34 ng·h/mL
